Active and inactive are the calls of the source.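 How the source made its calls, unless noted: active means a full or partial loss of lipid-probe fluorescence in the fish gall bladder, intestine or both, judged by eye; inactive means no fluorescence loss, or compound toxic to the fish.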

Assay [1] in a line: inhibitors of TNFa-induced NFkB p65 translocation, primary screen, imaging, HUVEC, MLSMR starter and 10KST1 sets (AID 438;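 active means inhibition above 20% together with a positive visual image hit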;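 further: compound added about 3h40 before a 20 min TNFalpha stimulation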;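 on inhibition: signal is the nuclear over cytoplasmic p65 intensity ratio per well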). The following applies: HUVEC TNFa-induced p65 nuclear translocation; cell count: measured here: nuclei count (cytotoxicity indicator), at 2.08 µM; inhibition: at 2 µM, stronger effect = higher value, 0% TNFa-plus-vehicle, 100% no-TNFa wells.
The nature of assay [2]: inhibitors of E-selectin induction by TNFa, primary screen, imaging, HUVEC, immunofluorescence, MLSMR starter and 10KST1 sets (AID 487;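 active means visually confirmed hit in the image check and inhibition above 20%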;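 on inhibition: signal is fraction of cell area covered by stained E-selectin grains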;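 on nuclei count: 100% = median nuclei count of all wells on the same plate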). The following applies: HUVEC TNFalpha-induced E-selectin immunofluorescence imaging, at 2 µM; inhibition: stronger effect = higher value; nuclei count: measured here: cell number, toxicity.
Assay [3] is described as follows: DUSP6 inhibitors restoring Erk phosphorylation by chemical complementation, primary imaging in DUSP6-transfected HeLa (AID 609;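 active means compounds giving at least 50% inhibition in the cell-based MKP-3 phosphatase rescue imaging test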;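 on inhibition: phospho-Erk level distribution per well compared with pooled transfected vehicle control wells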). Particulars: HeLa MKP-3 transfected, phospho-Erk imaging KS statistic, at 10 µM, cells stimulated with TPA for 15 min.
Assay [4] has as its target Dual specificity protein phosphatase 6 (Homo sapiens) (UniProt Q16828). The description is as above. The following applies: HeLa MKP-3 transfected, phospho-Erk imaging KS statistic; at 10 µM; stronger effect = higher value; cells stimulated with TPA for 15 min.
The target in assay [5] is Voltage-gated potassium channel subunit beta-2 (Rattus norvegicus) (UniProt P62483). The assay is described as follows: KvBeta enzyme negative modulators, primary screen, biochemical, NADPH fluorescence (AID 622;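 active means fluorescence slope higher than the sample average by over 3 SD, cut at about -0.22 in these data, passing the limit was not always enough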;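 further: slope of raw intensity against log time taken from 70 to 1610 s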). Particulars: recombinant KvBeta, 4-cyanobenzaldehyde reduction, at 10 µM, stronger effect = higher value.
Assay [6] has the same target. Kind of assay: KvBeta positive modulators, primary screen, biochemical, NADPH fluorescence (AID 623;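 active means NADPH fluorescence slope more negative than the mean of all samples by about 3 SD, 99.7% confidence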;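 further: fluorescence intensity change per second fitted from 20 to 320 s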). Particulars: Recombinant KvBeta, NADPH fluorescence decrease slope, 10 min; at 10 µM; stronger effect = lower value.
The target in assay [7] is Alpha-2C adrenergic receptor (Homo sapiens) (UniProt P18825). Kind of assay: modulators of alpha2C/GIRK thallium flux, primary screen, cell-based, HEK293 alpha2C/GIRK1/2 (AID 624;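 active means fluorescence slope after compound addition differing from the mean of all screened samples at 99.7% confidence, in either direction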;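 further: slope of fluorescence ratio to pre-addition baseline per second over 15 to 24 s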). The following applies: thallium flux BTC fluorescence, at 10 µM, actives lie on both sides.
The nature of assay [8]: inhibitors of larval lipid processing in zebrafish, primary screen, whole organism, PED6 fluorescence, gall bladder and intestine (AID 686).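 Further: larvae 5 to 7 days old with five fish per well; signal comes from phospholipase A2 cleavage of quenched PED6 carried via bile; overnight exposure to compound and PED6 before scoring.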 Particulars: Zebrafish larvae PED6 lipid processing, fluorescence scoring; screened at 20 µM (by protocol). A digest of the protocol: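 System: live zebrafish larvae aged 5-7 days, whole organism; measure: graded gall bladder and intestinal fluorescence inhibition per well; incubation: overnight exposure; reagent: ingested quenched lipid PED6 at 100 nM; signal: By-eye fluorescence microscopy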

A short description of assay [9]: inhibitors of Chlamydomonas gravitaxis, primary screen, whole organism, Chlamydomonas reinhardtii, WT vs cilia-less mutant, absorbance, 96-well (AID 463189;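 active means inhibition at or above 50% relative to wild type and mutant plate controls; inactive means inhibition below 50%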;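 further: 0% = wild type cc124 cells in DMSO and 100% = ciliumless bld1 mutant cells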). Particulars: OD600 absorbance, 2 days, at 10 µM, stronger effect = higher value.
Where [10] appears, read: measured here: cell density z-score.
[11] abbreviates: measured here: nuclear c-Myc green intensity z-score.
[12] abbreviates: measured here: nuclear pErk red intensity z-score, stronger effect = higher value.

Sequence of Dual specificity protein phosphatase 6 (Homo sapiens) (Q16828 whole entry, looked up): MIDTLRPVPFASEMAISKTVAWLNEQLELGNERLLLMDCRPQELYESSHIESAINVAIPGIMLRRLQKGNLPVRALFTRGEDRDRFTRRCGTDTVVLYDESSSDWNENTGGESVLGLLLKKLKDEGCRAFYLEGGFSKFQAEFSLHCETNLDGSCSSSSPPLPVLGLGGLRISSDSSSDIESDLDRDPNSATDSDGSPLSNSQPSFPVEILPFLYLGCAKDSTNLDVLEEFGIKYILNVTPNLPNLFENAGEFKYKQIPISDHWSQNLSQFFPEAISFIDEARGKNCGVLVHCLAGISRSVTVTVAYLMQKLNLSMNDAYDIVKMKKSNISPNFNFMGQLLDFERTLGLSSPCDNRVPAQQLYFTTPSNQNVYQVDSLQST
Sequence of Alpha-2C adrenergic receptor (Homo sapiens) (P18825 whole entry, looked up): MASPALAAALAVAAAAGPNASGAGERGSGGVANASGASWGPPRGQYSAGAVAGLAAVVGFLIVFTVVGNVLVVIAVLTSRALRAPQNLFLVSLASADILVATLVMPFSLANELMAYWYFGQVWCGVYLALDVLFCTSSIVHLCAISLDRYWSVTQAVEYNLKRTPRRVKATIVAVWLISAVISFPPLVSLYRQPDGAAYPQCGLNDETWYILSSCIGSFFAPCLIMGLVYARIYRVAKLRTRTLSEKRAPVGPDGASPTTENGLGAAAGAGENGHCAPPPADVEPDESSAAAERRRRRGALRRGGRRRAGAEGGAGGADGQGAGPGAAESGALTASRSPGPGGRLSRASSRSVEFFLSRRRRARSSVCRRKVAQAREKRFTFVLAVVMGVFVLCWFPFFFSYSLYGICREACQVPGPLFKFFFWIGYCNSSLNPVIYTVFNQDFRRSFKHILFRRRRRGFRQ
Sequence of Voltage-gated potassium channel subunit beta-2 (Rattus norvegicus) (P62483 whole entry, looked up): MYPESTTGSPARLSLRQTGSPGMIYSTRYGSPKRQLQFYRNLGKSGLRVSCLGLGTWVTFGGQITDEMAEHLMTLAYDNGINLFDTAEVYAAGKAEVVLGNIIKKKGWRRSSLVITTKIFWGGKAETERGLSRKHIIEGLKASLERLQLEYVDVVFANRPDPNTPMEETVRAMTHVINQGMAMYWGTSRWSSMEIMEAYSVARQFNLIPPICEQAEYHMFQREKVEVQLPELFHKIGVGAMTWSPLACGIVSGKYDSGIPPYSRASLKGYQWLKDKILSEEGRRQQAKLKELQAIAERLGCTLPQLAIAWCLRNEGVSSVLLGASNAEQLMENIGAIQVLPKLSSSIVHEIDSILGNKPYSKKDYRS

On to `CN1CCN(CCC(=O)N2c3ccccc3Sc3ccc(Cl)cc32)CC1`, for which the cell count in assay [1] is 450. Moreover, the inhibition in assay [1] is -3.2% (inactive); in [2], -122% (inactive); in assay [4], 0.671% (inactive); in [9] it was 15.9% (inactive). In assay [2], the nuclei count is 176%. For the same molecule, the z-score in assay [3] (setting [10]) is 0.831; in [3] (setting [11]), 0.747; in [3] (setting [12]), -0.386. In [5], the fluorescence slope is -0.432 (inactive). Moreover, the NADPH fluorescence slope in assay [6] was -5.3e-05 (inactive). In addition, the slope in assay [7] is 0.00551 (inactive). Moreover, in assay [8], the molecule was classed as inactive.
Turning to `O=C(c1ccccc1)C(CCC(CN1CCOCC1)C(=O)c1ccccc1)CN1CCOCC1` (centres undefined), the cell count in assay [1] is 588. The inhibition in assay [1] was -0.1% (inactive); in assay [2], -9.4% (inactive); in assay [4], 1.75% (inactive); in assay [9], 24.8% (inactive). The nuclei count in assay [2] was determined as 109%. Also, the z-score in [3] (setting [10]) is 0.046; in assay [3] (setting [11]), -0.626; in assay [3] (setting [12]), 1.7. Moreover, in assay [5], the fluorescence slope is -0.59 (inactive). Also, in assay [6], the NADPH fluorescence slope was -1.8e-05 (inactive). The slope in assay [7] is 0.00635 (inactive). Further, the outcome in assay [8] was inactive.
For the molecule `COc1ccc(/C(O)=C2\C(=O)C(=O)N(c3cc(C)on3)C2c2cccc(OC)c2OC)cc1C` (centres undefined), the cell count in [1] was 531. For the same molecule, the inhibition in assay [1] is -1.2% (inactive); in [2] it was -148% (inactive); in assay [4] it was 1.75% (inactive); in assay [9], -15.3% (inactive). In assay [2], the nuclei count stood at 129%. Further, the values for the z-score in assay [3] (setting [10]), in assay [3] (setting [11]) and in assay [3] (setting [12]) were -0.589, 1.28 and 0.634, respectively. For the same molecule, the fluorescence slope in assay [5] was -0.5 (inactive). Further, the NADPH fluorescence slope in assay [6] is -2.6e-05 (inactive). Also, in assay [7], the slope was 0.00468 (inactive). In addition, the molecule was called inactive in assay [8].
For the molecule `Cc1sccc1C1C(C#N)=C(N)SC(N)=C1C#N`, the cell count in assay [1] turned out to be 693. The inhibition in assay [1] was -19.1% (inactive); in assay [2] it was -22.1% (inactive); in [4], 16% (inactive); in [9], -2.96% (inactive). Besides, the nuclei count in [2] was determined as 167%. The figures for the z-score in assay [3] (setting [10]), in assay [3] (setting [11]) and in assay [3] (setting [12]) were 0.12, -0.636 and 1.06, respectively. In addition, in [5], the fluorescence slope was -0.345 (inactive). For the same molecule, the NADPH fluorescence slope in assay [6] was -2.2e-05 (inactive). Also, the slope in assay [7] was 0.00967 (inactive). Besides, the result in assay [8] was inactive.
Take `CSc1nc(NC(C)=O)nc(C)c1Cl`: the cell count in [1] stood at 555. The inhibition in assay [1] was 1.9% (inactive); in [2], 33.2% (inactive); in [4], 1.48% (inactive); in assay [9], 37.7% (inactive). Further, the nuclei count in assay [2] is 97.7%. Further, the z-score was -0.722 in assay [3] (setting [10]), 0.648 in assay [3] (setting [11]) and -0.574 in assay [3] (setting [12]). Moreover, in [5], the fluorescence slope was -0.343 (inactive). For the same molecule, the NADPH fluorescence slope in assay [6] was -7.4e-06 (inactive). Further, in [7], the slope is 0.00457 (inactive). Besides, the call in [8] was inactive.
As for `Cc1ccc(N(CN2C(=O)NC(C)(C)C2=O)CN2C(=O)NC(C)(C)C2=O)cc1`, the cell count in assay [1] is 465. Moreover, the inhibition was 5.9% (inactive) in [1], -355% (inactive) in [2], 2.71% (inactive) in assay [4] and 5.64% (inactive) in assay [9]. In [2], this molecule yielded a nuclei count of 156%. Also, the z-score in assay [3] (setting [10]) was 0.539; in assay [3] (setting [11]) it was 0.101; in assay [3] (setting [12]), 0.322. The fluorescence slope in assay [5] was -0.315 (inactive). Further, in assay [6], the NADPH fluorescence slope is -9.5e-06 (inactive). In addition, in assay [7], the slope is 0.00542 (inactive). The call in assay [8] was inactive.
In the case of `N#CC1=C(N)C(C#N)(C#N)[C@H](c2ccncc2)[C@H]2CN(C(=O)OCc3ccccc3)CC=C12`, the cell count in assay [1] was 555. In addition, the inhibition in [1] was -9.5% (inactive); in assay [2], -136% (inactive); in assay [4] it was 20.3% (inactive); in assay [9] it was 7.4% (inactive). In assay [2], this molecule gave a nuclei count of 192%. Moreover, the figures for the z-score in assay [3] (setting [10]), in assay [3] (setting [11]) and in [3] (setting [12]) were -0.56, -0.0237 and -0.0209, respectively. The fluorescence slope in assay [5] was -0.271 (inactive). The NADPH fluorescence slope in assay [6] was -4.4e-06 (inactive). Moreover, in assay [7], the slope was 0.00576 (inactive). In addition, the outcome in assay [8] was inactive.
For `COC(=O)COn1c(SCC(=O)OC)nc2ccccc2c1=O`, the cell count in assay [1] is 300. Further, the inhibition is -3.5% (inactive) in assay [1], -6.8% (inactive) in [2], -8.59% (inactive) in assay [4] and -12.1% (inactive) in assay [9]. In [2], this molecule displayed a nuclei count of 89.2%. Also, the z-score in assay [3] (setting [10]) is -1.82; in assay [3] (setting [11]), 0.261; in [3] (setting [12]) it was 0.27. Besides, the fluorescence slope in assay [5] is -0.442 (inactive). Moreover, the NADPH fluorescence slope in [6] is -0.000116 (inactive). For the same molecule, the slope in assay [7] is 0.00782 (inactive). Moreover, the call in assay [8] was inactive.
As to `COc1cccc(Cn2c(NCC(C)C)nc3c2c(=O)n(C)c(=O)n3C)c1`, the cell count in assay [1] was 341. For the same molecule, the inhibition was 3.2% (inactive) in [1], -77.7% (inactive) in [2], -0.624% (inactive) in assay [4] and -12.8% (inactive) in assay [9]. Also, in [2], the nuclei count amounted to 127%. For the same molecule, the z-score in [3] (setting [10]) was -0.509; in assay [3] (setting [11]) it was 0.441; in assay [3] (setting [12]), 1.11. Further, the fluorescence slope in assay [5] is -0.385 (inactive). In addition, the NADPH fluorescence slope in assay [6] is 4.1e-05 (inactive). Besides, in [7], the slope is 0.00489 (inactive). Further, the outcome in [8] was inactive.
With `COc1cc(-c2cc(C(F)(F)F)n3ncc(C(=O)O)c3n2)cc(OC)c1OC`, in [1], the cell count came to 479. Besides, the inhibition in assay [1] was -8.4% (inactive); in assay [2], -63% (inactive); in [4] it was 11.3% (inactive); in assay [9], -8.65% (inactive). In addition, in assay [2], the nuclei count was found to be 123%. In addition, the z-score in [3] (setting [10]) is 0.0221; in assay [3] (setting [11]), -0.381; in assay [3] (setting [12]), 0.038. The fluorescence slope in assay [5] was -0.439 (inactive). Moreover, the NADPH fluorescence slope in assay [6] is -0.000193 (inactive). In [7], the slope is 0.00431 (inactive). In addition, the molecule was called inactive in assay [8].
For the molecule `Cn1c(SCC(=O)N2CCOCC2)nnc1-c1ccc(Cl)cc1Cl`, the cell count in [1] came out at 359. The inhibition in assay [1] is -9.4% (inactive); in assay [2], -17.3% (inactive); in assay [4] it was 1.75% (inactive); in [9], -14.7% (inactive). The molecule also had a nuclei count in assay [2] of 101%. Also, the z-score in assay [3] (setting [10]) is 0.947; in assay [3] (setting [11]) it was -0.186; in assay [3] (setting [12]), -0.938. Moreover, the fluorescence slope in [5] is -0.453 (inactive). In [6], the NADPH fluorescence slope is 1.1e-05 (inactive). Further, in assay [7], the slope was 0.00668 (inactive). Also, the outcome in assay [8] was inactive.
Consider `Nc1nonc1OCCc1ccccc1`, for which the cell count in [1] stood at 540. Further, the inhibition in [1] was -5.8% (inactive); in assay [2], -31.5% (inactive); in assay [4], -6.06% (inactive); in [9], -3.19% (inactive). Besides, the nuclei count in assay [2] came out at 160%. Further, the z-score in assay [3] (setting [10]) amounted to 0.698; in assay [3] (setting [11]), 1.41; in assay [3] (setting [12]) it was 0.0192. In addition, in [5], the fluorescence slope is -0.439 (inactive). The NADPH fluorescence slope in assay [6] was -4.6e-05 (inactive). Further, the slope in assay [7] is 0.00604 (inactive). Also, the molecule was classed as inactive in assay [8].
Turning to `COn1c(=S)[nH]c2ccccc2c1=O`, in assay [1], the cell count worked out at 454. Moreover, the inhibition is 0.3% (inactive) in assay [1], -12.8% (inactive) in [2], 3.5% (inactive) in assay [4] and 1.26% (inactive) in [9]. Also, the nuclei count in [2] was found to be 98.1%. Besides, the z-score is -1.19 in [3] (setting [10]), 0.293 in assay [3] (setting [11]) and -0.609 in [3] (setting [12]). In [5], the fluorescence slope is -0.496 (inactive). In addition, the NADPH fluorescence slope in assay [6] was -7.7e-06 (inactive). Further, in assay [7], the slope was 0.00619 (inactive). In addition, the outcome in assay [8] was inactive.

The values above are taken from PubChem BioAssay.
